Experimental data taken from ChEMBL document CHEMBL4028836, “Optimization of M4 positive allosteric modulators (PAMs): The discovery of VU0476406, a non-human primate in vivo tool compound for translational pharmacology” (Bioorg Med Chem Lett, 2017).
Each block holds one compound with its values, some of them ahead of it. The source made the active and inactive calls. No cut-off for these calls is given here.

Tests used:
Rattus norvegicus [1] = assay: Volume of distribution at steady state […] in Sprague-Dawley rat at 0.1 to 1 mg/kg, iv; assay type: ADME, organism-based; conditions: in vivo
How it was run: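 IV pharmacokinetics in Sprague-Dawley rats at 0.1–1.0 mg/kg. CLp, elimination t½ and Vss derived.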

[2] = Unbound plasma concentration in rat; assay type: ADME, cell-free
[3] = Brain to plasma permeability coefficient, Kp of the compound in Sprague-Dawley rat at 0.1 to 0.2 mg/kg, iv measured at 0.25 hrs post dose; assay type: ADME, organism-based
How it was run: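 Sprague-Dawley rats were dosed IV at 0.1–0.2 mg/kg, with brain and plasma sampled at 0.25 hr. Brain:plasma Kp was calculated, with Kp,uu where unbound fractions were available.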

[4] = biological target: T1, Muscarinic acetylcholine receptor M4 (Homo sapiens) (UniProt P08173); assay: Positive allosteric modulation of human M4 receptor expressed in CHO cells coexpressing Gqi5 assessed as increase in acetylcholine-induced calcium mobilization relative to acetylcholine; assay type: functional, cell-based
T1 sequence (whole entry): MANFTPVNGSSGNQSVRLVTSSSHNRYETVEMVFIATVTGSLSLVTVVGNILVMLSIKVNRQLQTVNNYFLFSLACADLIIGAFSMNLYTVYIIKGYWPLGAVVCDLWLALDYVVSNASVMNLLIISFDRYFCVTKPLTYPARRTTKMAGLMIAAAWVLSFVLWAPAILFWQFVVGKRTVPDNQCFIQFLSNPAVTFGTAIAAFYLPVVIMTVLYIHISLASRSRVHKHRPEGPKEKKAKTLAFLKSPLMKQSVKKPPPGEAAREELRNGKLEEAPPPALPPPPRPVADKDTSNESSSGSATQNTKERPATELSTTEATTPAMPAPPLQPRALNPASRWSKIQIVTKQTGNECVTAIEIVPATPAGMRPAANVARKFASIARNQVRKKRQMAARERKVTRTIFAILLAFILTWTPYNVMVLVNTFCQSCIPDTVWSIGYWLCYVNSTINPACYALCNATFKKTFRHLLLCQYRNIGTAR
How it was run: (§1)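 Calcium mobilization in CHO cells expressing hM4 with Gqi5. Compound added in presence of a fixed EC20 concentration of acetylcholine. Values are means of three independent experiments, each run in triplicate.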

Cytochrome P450 1A2 = biological target: T2, Cytochrome P450 1A2 (Homo sapiens, UniProt P05177); assay: Inhibition of CYP1A2 (unknown origin); assay type: ADME
T2 sequence (P05177 whole entry): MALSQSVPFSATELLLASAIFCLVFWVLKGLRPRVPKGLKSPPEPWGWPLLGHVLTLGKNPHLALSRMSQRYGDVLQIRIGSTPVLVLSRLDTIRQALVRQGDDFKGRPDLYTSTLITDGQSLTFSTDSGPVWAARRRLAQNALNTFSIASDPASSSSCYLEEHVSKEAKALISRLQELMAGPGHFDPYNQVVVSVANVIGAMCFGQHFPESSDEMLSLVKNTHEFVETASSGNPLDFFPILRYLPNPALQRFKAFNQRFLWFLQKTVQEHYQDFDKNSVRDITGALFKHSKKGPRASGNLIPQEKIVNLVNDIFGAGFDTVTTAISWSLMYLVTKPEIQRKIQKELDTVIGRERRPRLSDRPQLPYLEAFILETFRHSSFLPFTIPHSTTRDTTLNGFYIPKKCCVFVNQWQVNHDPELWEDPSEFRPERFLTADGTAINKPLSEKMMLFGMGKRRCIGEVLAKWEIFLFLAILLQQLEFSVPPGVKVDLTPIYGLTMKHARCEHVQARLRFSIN

[5] = biological target: T3, Muscarinic acetylcholine receptor M4 (Homo sapiens, UniProt P08173); assay: Positive allosteric modulation of human M4 receptor expressed in CHO cells coexpressing Gqi5 assessed as increase in acetylcholine-induced calcium mobilization; assay type: functional, cell-based; how it was run: as §1
T3 sequence (P08173 whole entry): T1 sequence (whole entry)

Cytochrome P450 3A4 = Cytochrome P450 3A4 (Homo sapiens, UniProt P08684); assay: Inhibition of CYP3A4 (unknown origin); assay type: ADME
Cytochrome P450 2C9 = Cytochrome P450 2C9 (Homo sapiens, UniProt P11712); assay: Inhibition of CYP2C9 (unknown origin); assay type: ADME
Cytochrome P450 2D6 = Cytochrome P450 2D6 (Homo sapiens, UniProt P10635); assay: Inhibition of CYP2D6 (unknown origin); assay type: ADME
[6] = Unbound plasma concentration in human; assay type: ADME, cell-free
Rattus norvegicus [7] = assay: Elimination half-life in Sprague-Dawley rat at 0.1 to 1 mg/kg, iv; assay type: ADME, organism-based; conditions: in vivo
Cynomolgus monkey [8] = assay: Elimination half life in cynomolgus monkey at 10 mg/kg, iv; assay type: ADME, organism-based, Macaca fascicularis; conditions: in vivo
Cynomolgus monkey [9] = assay: Volume of distribution at steady state in cynomolgus monkey at 10 mg/kg, iv; assay type: ADME, organism-based, Macaca fascicularis; conditions: in vivo
[10] = Oral bioavailability in rat at 10 mg/kg; assay type: ADME, organism-based; conditions: in vivo
How it was run: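 Rat oral bioavailability from a 10 mg/kg solution dose. Separately, the HCl salt was dosed as a suspension.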

[11] = Elimination half life in dog at 3 mg/kg, iv or po; assay type: ADME, organism-based, Canis lupus familiaris; conditions: in vivo, read-out: beta t1/2 (converted)
[12] = Oral bioavailabilty in cynomolgus monkey at 10 mg/kg; assay type: ADME, organism-based, Macaca fascicularis; conditions: in vivo
How it was run: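 Cynomolgus monkey oral bioavailability from a 10 mg/kg solution dose of the HCl salt.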

[13] = Oral bioavailability in dog at 3 mg/kg; assay type: ADME, organism-based, Canis lupus familiaris; conditions: in vivo
How it was run: (§2)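 Dog IV and PO pharmacokinetics. Oral bioavailability from a 3 mg/kg suspension dose of the HCl salt.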

[14] = Volume of distribution at steady state in dog at 3 mg/kg, iv or po; assay type: ADME, organism-based, Canis lupus familiaris; conditions: in vivo, read-out: Vdss; how it was run: as §2
Macaca fascicularis [15] = species on record: Macaca fascicularis; assay: Activity at cynomolgus monkey M2 receptor
Canis lupus familiaris [16] = species on record: Canis lupus familiaris; assay: Positive allosteric modulation of dog M4 receptor assessed as increase in acetylcholine-induced calcium mobilization relative to acetylcholine
How it was run: (§3)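 M4 PAM concentration-response curves measured by calcium mobilization at the stated species' receptor. Potency reported as EC50/pEC50 and efficacy as % of acetylcholine maximum.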

Macaca fascicularis [17] = species on record: Macaca fascicularis; assay: Displacement of [3H]NMS from cynomolgus monkey M4 receptor
How it was run: (§4)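 Competition binding of ACh against [3H]-N-methylscopolamine at M4 of each species. Combined with ACh concentration-response fold-shift Ca2+ mobilization data to fit operational model parameters (KB, α, β). n=3–4, each in duplicate.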

Canis lupus familiaris [18] = species on record: Canis lupus familiaris; assay: Activity at dog M2 receptor
Macaca fascicularis [19] = species on record: Macaca fascicularis; assay: Positive allosteric modulation of cynomolgus monkey M4 receptor assessed as increase in acetylcholine-induced calcium mobilization relative to acetylcholine; how it was run: as §3
[20] = biological target: Muscarinic acetylcholine receptor M4 (Rattus norvegicus) (UniProt P08485); assay: Displacement of [3H]NMS from rat M4 receptor; how it was run: as §4
[21] = biological target: Muscarinic acetylcholine receptor M4 (Rattus norvegicus) (UniProt P08485); assay: Positive allosteric modulation of rat M4 receptor assessed as increase in acetylcholine-induced calcium mobilization relative to acetylcholine; assay type: functional; how it was run: as §3
Rattus norvegicus [22] = species on record: Rattus norvegicus; assay: Activity at rat GABA-A receptor
How it was run: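 Rat GABAA receptor, benzodiazepine site, radioligand binding in a broad secondary pharmacology panel. IC50 taken from binding. Functional follow-up was run at 10 μM.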

[23] = biological target: T1, Muscarinic acetylcholine receptor M4 (Homo sapiens); assay: Displacement of [3H]NMS from human M4 receptor; how it was run: as §4

Sequence of Muscarinic acetylcholine receptor M4 (Rattus norvegicus) (P08485 whole entry): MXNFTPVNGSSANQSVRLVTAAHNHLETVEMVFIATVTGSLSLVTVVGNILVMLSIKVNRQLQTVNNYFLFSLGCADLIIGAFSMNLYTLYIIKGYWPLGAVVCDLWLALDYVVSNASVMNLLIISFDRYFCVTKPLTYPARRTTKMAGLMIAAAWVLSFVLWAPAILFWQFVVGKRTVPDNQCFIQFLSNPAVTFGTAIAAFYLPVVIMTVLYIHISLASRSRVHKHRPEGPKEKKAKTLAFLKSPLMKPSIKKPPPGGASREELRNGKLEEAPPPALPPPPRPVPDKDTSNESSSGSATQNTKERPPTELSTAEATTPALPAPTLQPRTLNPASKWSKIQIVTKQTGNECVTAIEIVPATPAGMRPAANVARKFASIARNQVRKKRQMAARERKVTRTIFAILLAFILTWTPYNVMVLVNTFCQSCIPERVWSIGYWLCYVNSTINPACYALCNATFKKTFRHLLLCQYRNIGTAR
Sequence of Cytochrome P450 2C9 (P11712 whole entry): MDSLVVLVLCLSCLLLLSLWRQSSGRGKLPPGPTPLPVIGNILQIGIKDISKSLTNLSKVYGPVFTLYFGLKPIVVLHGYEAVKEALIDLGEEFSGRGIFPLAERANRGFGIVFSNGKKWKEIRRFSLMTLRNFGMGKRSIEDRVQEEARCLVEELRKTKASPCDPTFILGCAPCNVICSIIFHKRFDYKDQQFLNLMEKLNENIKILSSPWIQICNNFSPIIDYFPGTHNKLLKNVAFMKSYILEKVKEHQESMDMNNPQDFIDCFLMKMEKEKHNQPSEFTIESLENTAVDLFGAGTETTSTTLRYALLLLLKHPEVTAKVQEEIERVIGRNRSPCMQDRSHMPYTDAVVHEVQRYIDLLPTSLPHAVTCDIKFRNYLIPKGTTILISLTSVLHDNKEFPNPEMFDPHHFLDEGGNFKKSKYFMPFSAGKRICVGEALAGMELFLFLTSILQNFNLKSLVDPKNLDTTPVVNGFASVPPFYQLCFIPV
Sequence of Cytochrome P450 2D6 (P10635 whole entry): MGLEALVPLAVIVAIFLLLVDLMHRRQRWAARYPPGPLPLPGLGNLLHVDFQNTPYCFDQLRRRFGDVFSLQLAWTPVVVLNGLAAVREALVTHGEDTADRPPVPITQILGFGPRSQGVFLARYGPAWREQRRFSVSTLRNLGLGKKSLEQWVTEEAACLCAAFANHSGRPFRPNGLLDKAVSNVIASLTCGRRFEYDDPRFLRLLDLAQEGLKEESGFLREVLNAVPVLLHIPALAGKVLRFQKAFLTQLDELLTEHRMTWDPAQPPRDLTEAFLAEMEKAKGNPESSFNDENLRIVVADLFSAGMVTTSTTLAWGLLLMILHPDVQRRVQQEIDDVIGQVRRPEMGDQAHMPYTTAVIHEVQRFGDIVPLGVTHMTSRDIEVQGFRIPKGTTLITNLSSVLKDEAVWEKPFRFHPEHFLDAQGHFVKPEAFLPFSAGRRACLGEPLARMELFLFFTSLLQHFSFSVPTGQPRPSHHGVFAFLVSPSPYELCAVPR
Sequence of Cytochrome P450 3A4 (P08684 whole entry): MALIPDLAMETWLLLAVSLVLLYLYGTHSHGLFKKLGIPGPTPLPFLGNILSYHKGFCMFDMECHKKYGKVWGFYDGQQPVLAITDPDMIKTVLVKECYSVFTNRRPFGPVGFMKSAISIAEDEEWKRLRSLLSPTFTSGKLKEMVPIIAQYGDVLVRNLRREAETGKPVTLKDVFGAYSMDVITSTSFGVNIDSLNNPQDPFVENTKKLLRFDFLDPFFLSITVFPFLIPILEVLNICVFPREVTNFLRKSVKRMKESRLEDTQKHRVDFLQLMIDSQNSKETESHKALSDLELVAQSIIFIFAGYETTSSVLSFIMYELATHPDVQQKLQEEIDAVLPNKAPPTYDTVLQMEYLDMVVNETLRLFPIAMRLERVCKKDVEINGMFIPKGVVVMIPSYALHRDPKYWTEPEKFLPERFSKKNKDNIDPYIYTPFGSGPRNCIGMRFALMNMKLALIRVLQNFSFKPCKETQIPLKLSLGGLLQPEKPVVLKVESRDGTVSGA

Vdss (Rattus norvegicus [1]): 0.6 L/kg
fraction unbound [2]: 0.004
Kp [3]: 0.13
%max [4]: 79%
IC50 (Cytochrome P450 1A2): 0.79 µM
EC50 ([5]; read-out: EC50): 0.064 µM
IC50 (Cytochrome P450 3A4): 25 µM
IC50 (Cytochrome P450 2C9): 26 µM
IC50 (Cytochrome P450 2D6): > 30 µM
fraction unbound [6]: 0.023
beta t1/2 (Rattus norvegicus [7]): 0.48 h
Compound: Cc1nnc2sc(C(=O)NCc3ccc(-c4ccc(F)nc4)cc3)c(N)c2c1C

%max [4]: 68%
EC50 ([5]; read-out: EC50): 0.994 µM
Compound: Cc1cc(-c2ccc(CNC(=O)c3sc4nnc(C)c(C)c4c3N)cc2)cnc1F

%max [4]: 86%
EC50 ([5]; read-out: EC50): 1.72 µM
EC50 ([5]; read-out: pEC50 (converted)): 1.55 µM
Compound: Cc1nnc2sc(C(=O)NCc3ccc(-c4ccncc4F)cc3)c(N)c2c1C

%max [4]: 41%
EC50 ([5]; read-out: EC50): 1.65 µM
Compound: Cc1nnc2sc(C(=O)NCc3cccc(-c4ccccc4)c3)c(N)c2c1C

%max [4]: 65%
EC50 ([5]; read-out: EC50): 0.23 µM
EC50 ([5]; read-out: pEC50 (converted)): 0.214 µM
Compound: Cc1ncc(-c2ccc(CNC(=O)c3sc4nnc(C)c(C)c4c3N)cc2)cn1

beta t1/2 (Cynomolgus monkey [8]): 1.3 h
Vdss (Cynomolgus monkey [9]): 0.87 L/kg
bioavailability [10]: 54%
half-life [11]: 1 h
bioavailability [12]: 4.7%
bioavailability [13]: 47%
Vd [14]: 0.7 L/kg
Compound: Cc1nnc2sc(C(=O)NCc3ccc(-c4cccnc4F)cc3)c(N)c2c1C.Cl

%max [4]: 96%
EC50 ([5]; read-out: EC50): 0.056 µM
Compound: Cc1nnc2sc(C(=O)NCc3ccc(-c4ccnnc4)cc3)c(N)c2c1C

%max [4]: 78%
EC50 ([5]; read-out: EC50): 0.144 µM
Compound: Cc1nnc2sc(C(=O)NCc3ccc(-c4cncc(F)c4)cc3)c(N)c2c1C

Activity (Macaca fascicularis [15]): inactive
%max (Canis lupus familiaris [16]): 49%
%max [4]: 74%
Kb (Macaca fascicularis [17]): 2.1 µM
Activity (Canis lupus familiaris [18]): inactive
%max (Macaca fascicularis [19]): 64%
Kb [20]: 0.37 µM
%max [21]: 72%
Activity (Rattus norvegicus [22]): inactive
Kb [23]: 2.8 µM
Compound: Cc1nnc2sc(C(=O)NCc3ccc(-c4cccnc4F)cc3)c(N)c2c1C

Vdss (Rattus norvegicus [1]): 0.5 L/kg
fraction unbound [2]: 0.002
Kp [3]: 0.21
%max [4]: 92%
IC50 (Cytochrome P450 1A2): 2.5 µM
EC50 ([5]; read-out: EC50): 0.058 µM
IC50 (Cytochrome P450 3A4): 24 µM
IC50 (Cytochrome P450 2C9): 25 µM
IC50 (Cytochrome P450 2D6): > 30 µM
fraction unbound [6]: 0.029
beta t1/2 (Rattus norvegicus [7]): 1.7 h
Compound: Cc1nnc2sc(C(=O)NCc3ccc(-c4ccnc(F)c4)cc3)c(N)c2c1C
